An excerpt weighted towards active compounds, which were near 0.51% of everything screened.
PolyA inh – polyadenylation inhibitors in yeast reporter cells, primary screen, luminescence, S. cerevisiae; S. cerevisiae SKY197-pL101 polyadenylation reporter, beta-gal luminescence; efflux-impaired pdr1/pdr3 knockout yeast; score 100 = 6 SD above DMSO; activity score, % at 12 µM; hit rate 0.02% among 300,000; AID 1875, 2009;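 active = lowest replicate activity score at least 50, where 100 means six control SD above control mean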;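 note: yeast exposed to compound for 9 h at 30 °C; higher score means more reporter readthrough which indicates perturbed polyadenylation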
aDG glyco up – activators of alpha-DG glycosylation, primary screen, uHTS, Pro5-aDG cells, AlphaScreen; alpha-DG glycosylation AlphaScreen (IIH6); 0% Pro5, 100% B10-LARGE cell signal; activation, % at 10 µM; hit rate 0.22% among 360,000; AID 624168, 2012;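 active = activation of at least 8% versus controls, or a plate z-score of at least 8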;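 note: Pro5 are CHO cells carrying HIG-tagged alpha-DG that lacks glycosylation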
Rce1 inh – yeast Rce1p protease inhibitors, primary screen, biochemical, fluorescence, cell-free homogeneous. hit rate 0.27% among 290,000. yeast membranes, quenched prenylated peptide cleavage fluorescence. calls only;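 active = fall in fluorescence gain of 50% or more versus controls, with final raw signal at or below 3038400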;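 note: plate controls were neutral control wells for no effect and wells lacking membranes for full effect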
Target sequence (Q03530 whole entry, looked up): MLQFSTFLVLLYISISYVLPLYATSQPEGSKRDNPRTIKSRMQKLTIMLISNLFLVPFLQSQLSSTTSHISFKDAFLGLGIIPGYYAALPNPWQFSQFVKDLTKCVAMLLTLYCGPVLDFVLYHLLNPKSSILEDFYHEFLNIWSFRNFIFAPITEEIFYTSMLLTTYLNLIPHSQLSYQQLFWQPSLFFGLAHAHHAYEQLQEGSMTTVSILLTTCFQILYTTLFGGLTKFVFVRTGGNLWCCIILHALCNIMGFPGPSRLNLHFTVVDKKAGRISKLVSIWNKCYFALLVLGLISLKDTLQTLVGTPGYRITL
T cell HTS – modulators of CD8 T cell-vesicle binding, primary screen, mouse 2C CD8+ T cells, flow cytometry | 2C CD8+ T cell-vesicle binding; active compounds read low | response (vesicle binding), % at 7 µM | hit rate 0.068% among 330,000 | AID 2052, 2009;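 active = response, share of CD8 T cells binding vesicles, and their 90th percentile fluorescence all below set limits, cut at about 80% in these data, passing the limit was not always enough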;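 note: values below 100% mean blocked vesicle binding to the CD8+ T cells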
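Material: 2C TCR transgenic mouse naive CD8+ T cells, MACS-purified. Also added: QL9-charged Drosophila Ld/ICAM-1/B7-1 vesicles. Timing: binding 1.5 h at 37 °C. Measured by: high-throughput flow cytometry with anti-B7-1 and anti-CD8 staining. Read-out: percent CD8+ FL2 mean versus row control. Controls: Unloaded micro-vesicles (low), QL9 vesicles with 0.7% DMSO (high).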
Starred values were filed as active, the others as inactive; i = inactive; ? = inconclusive; . = no result shown; + = active, no number.

SMILES	PolyA inh	aDG glyco up	Rce1 inh	T cell HTS
Cc1cc(C)n(CCNC(=O)c2cc(COc3ccc4ncccc4c3)on2)n1	-3	0	i	509
O=C1Nc2cc(C(=O)NCCN3CCCCCC3)ccc2S/C1=C\c1ccccc1	2	0	i	230
CCC(=O)Nc1cccc(NC(=S)NC(=O)c2ccccc2Cl)c1	-8	0	i	361
OC1CCN(C(c2ccc3ncccc3c2)c2nnnn2C2CCCCC2)CC1 (centres undefined)	-12	0	+	418
CCN(CC)CCNC(=O)c1cc2cc3ccc(OC)cc3nc2o1	-5	0	?	175
Cc1cc(C)n2cc(CSCC(=O)O)nc2n1	8	0	+	273
CC(=O)c1c(O)cc(O)c(C(C)=O)c1O	-5	0	+	318
N#C/C(=C\c1ccc([N+](=O)[O-])o1)c1nc2ccccc2[nH]1	711*	.	.	406
O=C(CNc1ccc2ccccc2c1)N/N=C/c1ccc([N+](=O)[O-])o1	-12	9.8*	i	i
CC(C)C[C@H](NC(=O)c1nc[nH]c1C(=O)N1CCN(c2ccccc2)CC1)C(=O)OCc1ccccc1	-6	3	i	651
Cc1onc(-c2ccccc2)c1C(=O)N/N=C/c1ccco1	4	0	.	214
COc1cc(-c2nc3ccccn3c2/N=C/c2ccccc2)ccc1O	25	0	+	197
Cc1cccc(NC(=S)N(CCCN(C)C)Cc2cc3cc4c(cc3[nH]c2=O)OCO4)c1	-15	1	i	361
Cc1ccc(CN2CCNC(=O)C2CC(=O)NC2CCCCCC2)cc1 (centres undefined)	17	0	i	496
O=C(CNC(=O)c1cccc(Cl)c1)NCC(c1cccs1)N1CCOCC1 (centres undefined)	.	0	.	464
Cc1ccc(S(=O)(=O)NC(CCC(N)=O)C(=O)NCc2ccc3c(c2)OCO3)c(C)c1 (centres undefined)	.	0	.	.
O=C(O)/C=C/c1ccc(O)cc1	1	0	+	226
O=c1[nH][nH]c2c1C(C1CCCCC1)OC(C1CCCCC1)C2 (centres undefined)	.	0	.	.
Cc1sc(NC(=O)CN2CCCC2)nc1-c1ccc2c(c1)CCN2C(=O)c1cccc(F)c1	-15	2.7*	i	234
O=C(CCc1ccccc1)NC(=S)NCc1ccco1	12	0	i	635
Cc1cccc(COC[C@H](Cc2ccccc2)N2CCN(C(=O)c3cc(Cl)cc(Cl)c3)CCC2=O)c1	.	0	.	.
CCc1ccccc1NC(=S)N(CCCN(C)C)Cc1cc2cc3c(cc2[nH]c1=O)OCO3	1	0	+	193
C#C[C@]1(O)CC[C@H]2[C@@H]3[C@H](C)CC4=C(CCC(=O)C4)[C@H]3CC[C@@]21C	-7	.	i	712
Cc1ccc(C(=O)N/C(=C/c2ccco2)C(=O)Nc2cccc(C(=O)O)c2)cc1	4	.	+	389
c1ccc2sc(NC3=NCN(C4CCCCCC4)CN3)nc2c1	9	4.4*	.	200
SMILES	PolyA inh	aDG glyco up	Rce1 inh	T cell HTS
O=c1c(Cl)c2oc3ccccc3nc-2c2ccccc12	-20	6.1*	i	584
CCNC(=O)C1(C)CCN1CCS(=O)(=O)c1ccc(C)cc1 (centres undefined)	.	0	.	.
COc1ccc(NS(=O)(=O)c2c(C)cc(C)cc2C)cc1	-17	0	+	897
Fc1ccc2nc(C(F)(F)F)cc(N3CCOCC3)c2c1	1	0	i	150
O=S(=O)(Cc1ccccc1)N=Nc1c(O)[nH]c2ccc(Br)cc12	14	1	i	341
CC(=O)OC1CCC2(C)C(COc3ccc4ccc(=O)oc4c3)C(C)(O)CCC2C1(C)C (centres undefined)	-1	-1	+	528
COc1ccc(-c2cn3c(n2)CCC3)cc1	5	0	i	210
